SMILES strings stand for the structures. pIC50: −log10 of the molar value. Activity calls are given as the source filed them. The calls are words filed in the database; no cut-off is given here.

IC50 and Activity data for eight compounds are collected here from ChEMBL document CHEMBL1154129, “Cytotoxic polyketides from a marine-derived fungus Aspergillus glaucus” (J Nat Prod, 2008).

Holding throughout (format): functional, cell-based
Experiment [1] deals with A549. As to the kind of experiment: Cytotoxicity against human A549 cells after 24 hrs by SRB assay. Conditions: A549, 24 h. In a few lines: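 A-549 cells plated at 2 × 10^5 cells/mL, then compounds added in MeOH (2 µL per well) at several concentrations for 24 h. Cells fixed with 12% trichloroacetic acid, stained with 0.4% SRB, absorbance read at 515 nm. IC50 taken from the linear portion of log dose–response curves.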
(In SRB staining, fixed cells bind dye roughly in proportion to their protein.)

The test system of experiment [2] is HL-60. The experiment can be described thus: Cytotoxicity against human HL60 cells after 72 hrs by MTT assay. Conditions: HL-60, 72 h. An outline of the steps:
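HL60 grown in RPMI-1640 with 10% FBS at 37 °C, 5% CO2. Seeded at 5 × 10^4 cells/mL, allowed 24 h, then given compounds in MeOH (2 µL per well) at several concentrations for 72 h. MTT (5 mg/mL stock) added for 4 h, formazan dissolved in DMSO, absorbance read at 540 nm. IC50 taken from the linear portion of log dose–response curves.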

In experiment [3] the test system is HL-60. As to the kind of experiment: Cytotoxicity against human HL60 cells at 100 uM after 72 hrs by MTT assay. For orientation: Tetrazolium dyes change colour on reduction, which living cells bring about.
In experiment [4] the test system is A549. As to the kind of experiment: Cytotoxicity against human A549 cells at 100 uM after 24 hrs by SRB assay.

For the compound `COc1cc(O)c2c(c1)[C@@H]([C@H]1c3cc(C)cc(O)c3C(=O)c3c(O)cc(O)cc31)c1cc(C)cc(O)c1C2=O` (relative stereo), the pIC50 in experiment [1] was 5.04; in experiment [2], 5.11.
For the compound `COc1cc(O)c2c(c1)[C@H]([C@H]1c3cc(C)cc(O)c3C(=O)c3c(O)cc(O)cc31)c1cc(C)cc(O)c1C2=O` (relative stereo), the pIC50 is 4.85 in experiment [1] and 4.36 in experiment [2].
For `COc1cc(O[C@H]2O[C@H](CO)[C@@H](O)[C@H]2O)cc2cccc(O)c12`, the result in experiment [3] and in experiment [4] was inactive.
For `COc1cc(O)cc2c1C(=O)c1c(O)cc(C)c3oc(=O)c(C(=O)c4c(C)cc(O)cc4O)c-2c13` [ASPERGIOLIDE B], the pIC50 is 6.62 in experiment [1] and 6.29 in experiment [2].
Consider `COc1cc(O[C@H]2O[C@H](CO)[C@@H](O)[C@H]2O)cc2cc(C)cc(O)c12`, for which the outcome in experiment [3] and in experiment [4] was inactive.
For the compound `COc1cc(O)cc2cc3c(c(O)c12)C(=O)C[C@@H](C)[C@@H]3O`, the result in experiment [3] and in experiment [4] was inactive.
For the compound `COc1cc(O)cc2c1C(=O)c1c(cc(C)c(C(=O)OC[C@H](O)CO)c1O)C2=O`, the outcome in experiment [3] and in experiment [4] was inactive.
With `COc1cc(O[C@H]2O[C@H](CO)[C@@H](O)[C@H]2O)cc2cc(C)c(C(C)=O)c(O)c12`, the result in experiment [3] and in experiment [4] was inactive.

A word on the pIC50: it is −log10 of the IC50, conventionally taken in molar units. Higher therefore signals a small IC50.
